Assay results published in ChEMBL document CHEMBL1144173, “1-Benzylbenzimidazoles: the discovery of a novel series of bradykinin B(1) receptor antagonists” (Bioorg Med Chem Lett, 2008).
In brackets after ≈: the same amount, converted by molar mass.

Experiments:
[1] = Oral bioavailability in rat at 10 mg/kg; assay type: ADME, organism-based; details: in vivo
B1 bradykinin receptor [2] = target: T1, B1 bradykinin receptor (Rattus norvegicus, UniProt P97583); experiment: Antagonist activity at rat bradykinin B1 receptor; assay type: functional
T1 sequence (P97583 whole entry): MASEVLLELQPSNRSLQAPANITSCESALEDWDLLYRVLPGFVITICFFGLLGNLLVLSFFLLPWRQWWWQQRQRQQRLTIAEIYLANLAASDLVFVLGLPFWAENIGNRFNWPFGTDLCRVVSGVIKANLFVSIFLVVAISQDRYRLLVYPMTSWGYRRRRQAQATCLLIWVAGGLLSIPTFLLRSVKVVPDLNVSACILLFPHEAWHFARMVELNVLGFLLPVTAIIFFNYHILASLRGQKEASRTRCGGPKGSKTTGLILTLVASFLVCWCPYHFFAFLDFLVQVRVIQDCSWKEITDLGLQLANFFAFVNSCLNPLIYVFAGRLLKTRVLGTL
Procedure, shortened: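 Rat B1 receptor tested in the same way as the cynomolgus assay: FLIPR Ca2+ transients with inhibition of DAKD-induced fluorescence measured across multiple compound concentrations to derive functional IC50.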

B1 bradykinin receptor [3] = target: T2, B1 bradykinin receptor (Homo sapiens, UniProt P46663); experiment: Inhibition of human bradykinin B1 receptor
T2 sequence (P46663 whole entry): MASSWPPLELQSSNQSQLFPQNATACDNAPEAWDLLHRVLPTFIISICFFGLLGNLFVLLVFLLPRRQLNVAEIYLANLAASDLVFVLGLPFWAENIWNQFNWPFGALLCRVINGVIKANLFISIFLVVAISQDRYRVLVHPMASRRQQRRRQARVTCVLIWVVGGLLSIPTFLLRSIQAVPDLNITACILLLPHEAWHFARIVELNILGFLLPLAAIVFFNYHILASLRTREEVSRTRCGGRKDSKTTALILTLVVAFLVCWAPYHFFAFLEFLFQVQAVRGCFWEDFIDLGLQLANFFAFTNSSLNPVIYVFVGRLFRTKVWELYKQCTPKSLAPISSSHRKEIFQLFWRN

B1 bradykinin receptor [4] = target: T3, B1 bradykinin receptor (Macaca fascicularis, UniProt Q3BCU0); experiment: Antagonist activity at Cynomolgus monkey bradykinin B1 receptor expressed in CHO cells assessed as calcium transient by FLIPR assay; assay type: functional, cell-based
T3 sequence (Q3BCU0 whole entry): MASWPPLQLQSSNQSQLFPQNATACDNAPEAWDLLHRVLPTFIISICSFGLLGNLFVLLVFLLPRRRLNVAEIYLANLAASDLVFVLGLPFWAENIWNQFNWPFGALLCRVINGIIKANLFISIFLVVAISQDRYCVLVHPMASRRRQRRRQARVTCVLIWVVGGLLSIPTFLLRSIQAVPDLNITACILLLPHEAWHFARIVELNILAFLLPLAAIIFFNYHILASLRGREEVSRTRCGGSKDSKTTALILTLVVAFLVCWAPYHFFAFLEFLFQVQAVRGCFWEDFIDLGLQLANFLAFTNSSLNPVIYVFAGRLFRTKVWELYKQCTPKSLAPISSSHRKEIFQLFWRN

MDR1 = experiment: Passive permeability from apical to basolateral side of MDCK cells expressing MDR1; assay type: ADME, cell-based, Canis lupus familiaris; details: dog
Procedure, shortened: (§1)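 MDR1-transfected MDCK cell monolayer. Apparent permeability (Papp) measured in the apical-to-basolateral and basolateral-to-apical directions. The A-to-B Papp is reported as passive permeability, and the efflux ratio is Papp(B→A)/Papp(A→B).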

MDCK [5] = experiment: Ratio of permeability from basolateral to apical over apical to basolateral side of MDCK cells expressing MDR1; assay type: ADME, cell-based, Canis lupus familiaris; details: dog; procedure, shortened: as §1
MDCK [6] = experiment: Ratio of permeability from basolateral to apical over apical to basolateral side of MDCK cells expressing MDR1 in presence of cyclosporine; assay type: ADME, cell-based, Canis lupus familiaris; details: dog
Procedure, shortened: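 MDR1-transfected MDCK monolayer run with 25 µM cyclosporine as P-gp inhibitor. Efflux ratio is Papp basolateral-to-apical divided by Papp apical-to-basolateral.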

Liver microsomes = experiment: Metabolic stability in rat liver microsomes at 1 uM after 10 mins by LC-MS analysis in presence of NADPH; assay type: ADME, Microsome
Procedure, shortened: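 Pooled male rat liver microsomes at 0.5 mg/ml with compound at 1 µM, 37 °C. Reaction started with NADPH, and aliquots taken at 0 and 10 min. Percent parent remaining is the 10-min/0-min signal ratio, corrected by internal standard recovery.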

[7] = Aqueous solubility at pH 7.4; assay type: physicochemical

Row | Compound | IC50 (B1 bradykinin receptor [4]) [nM] | also measured
1 | CCCN1C(=O)C(NC(=O)Nc2ccc(N3CCN(c4ccncc4)CC3)cc2)N=C(CCc2ccccc2)c2ccccc21 (stereo not given) |  | bioavailability [1]: < 4%; Ki (B1 bradykinin receptor [2]): 0.92 nM; Ki (B1 bradykinin receptor [3]): 0.59 nM
2 | CN(Cc1ccc(C#N)cc1)C(=O)CNC(=O)c1nc2ccccc2n1Cc1ccccc1 | > 5000 | Papp A→B (MDR1): 7 ×10⁻⁶ cm/s; Ratio (MDCK [5]): 3
3 | CN1CCC(N2CCN(C(=O)[C@H]3CCCN3C(=O)c3nc4ccccc4n3Cc3ccccc3)CC2)CC1 | 3220 | 
4 | CN1CCC(N2CCN(C(=O)[C@@H]3CCCN3C(=O)c3nc4ccccc4n3Cc3ccccc3)CC2)CC1 | 884 | 
5 | CN(Cc1ccc(C(N)=O)cc1)C(=O)CNC(=O)c1nc2ccccc2n1Cc1ccccc1 | > 5000 | 
6 | O=C(CCNC(=O)c1nc2ccccc2n1Cc1ccccc1)Nc1ccc2nc[nH]c2c1 | 744 | 
7 | CCN(CC(=O)N1CCN(c2ccncc2)CC1)Cc1nc2ccccc2n1Cc1ccccc1 | > 5000 | 
8 | CCN(CC(=O)N1CCN(C2CCN(C)CC2)CC1)Cc1nc2ccccc2n1Cc1ccccc1 | > 5000 | 
9 | O=C(NCCC(=O)N1CCC2(CCOCC2)CC1)c1nc2ccccc2n1Cc1ccccc1 | 1990 | 
10 | CN1CCC2(CCN(C(=O)CCNC(=O)c3nc4ccccc4n3Cc3ccccc3)CC2)C1 | 2910 | 
11 | O=C1NCC2(CCN(C(=O)CCNC(=O)c3nc4ccccc4n3Cc3ccccc3)CC2)O1 | > 5000 | 
12 | CN1CCC(N2CCN(C(=O)C3CCN(C(=O)c4nc5ccccc5n4Cc4ccccc4)CC3)CC2)CC1 | 4020 | 
13 | CN(Cc1ccc(C2=NCCN2)cc1)C(=O)C1CCN(C(=O)c2nc3ccccc3n2Cc2ccccc2)CC1 | 188 | 
14 | O=C(NCCC(=O)N1CCN(c2ccncc2)CC1)c1nc2ccccc2n1Cc1ccccc1 | 962 | 
15 | CN(Cc1ccc(C2=NCCN2C)cc1)C(=O)CNC(=O)c1nc2ccccc2n1Cc1ccccc1 | 14 | 
16 | Cc1nc(-c2ccc(CN(C)C(=O)CNC(=O)c3nc4ccccc4n3Cc3ccccc3)cc2)no1 | 718 | 
17 | CN(Cc1ccc(C2=NCCN2)cc1)C(=O)CCNC(=O)c1nc2ccccc2n1Cc1ccccc1 | 54 | 
18 | O=C(c1nc2ccccc2n1Cc1ccccc1)N1CCN(c2ccncc2)CC1 | > 5000 | 
19 | CN(Cc1ccc(-n2ccnc2)cc1)C(=O)CNC(=O)c1nc2ccccc2n1Cc1ccccc1 | 626 | 
20 | CN1CCC(N2CCN(C(=O)c3nc4ccccc4n3Cc3ccccc3)CC2)CC1 | > 5000 | 
21 | CCC(NC(=O)c1nc2ccccc2n1Cc1ccccc1)C(=O)N1CCN(C2CCN(C)CC2)CC1 (stereo not given) | 1300 | 
22 | CC(C)N(CC(=O)N1CCN(c2ccncc2)CC1)C(=O)c1nc2ccccc2n1Cc1ccccc1 | > 5000 | 
23 | O=C(CCNC(=O)c1nc2ccccc2n1Cc1ccccc1)Nc1ccc2cn[nH]c2c1 | 524 | 
24 | CN(Cc1ccc(CN2CCCCC2)cc1)C(=O)CNC(=O)c1nc2ccccc2n1Cc1ccccc1 | 196 | 
25 | CN(Cc1ccc(C2=NCCN2)cc1)C(=O)CNC(=O)c1nc2ccccc2n1Cc1ccccc1 | 5 | IC50 (B1 bradykinin receptor [2]): 155 nM; Papp A→B (MDR1): 1 ×10⁻⁶ cm/s; Ratio (MDCK [6]): 1.5; Ratio (MDCK [5]): 23

Row | Compound | IC50 (B1 bradykinin receptor [4]) [nM] | also measured
26 | CCC(NC(=O)c1nc2ccccc2n1Cc1ccccc1)C(=O)N1CCN(c2ccncc2)CC1 (stereo not given) | > 5000 | 
27 | CCCN(CC(=O)N1CCN(c2ccncc2)CC1)C(=O)c1nc2ccccc2n1Cc1ccccc1 | 355 | IC50 (B1 bradykinin receptor [2]): 396 nM
28 | CCCN(CC(=O)N1CCN(C2CCN(C)CC2)CC1)C(=O)c1nc2ccccc2n1Cc1ccccc1 | 18 | IC50 (B1 bradykinin receptor [2]): 23 nM
29 | CN1CCC(N2CCN(C(=O)CCNC(=O)c3nc4ccccc4n3Cc3ccccc3)CC2)CC1 | 601 | 
30 | CN(Cc1ccc(-c2ccccn2)cc1)C(=O)CNC(=O)c1nc2ccccc2n1Cc1ccccc1 | 407 | 
31 | CN(Cc1ccc(-c2nccs2)cc1)C(=O)CNC(=O)c1nc2ccccc2n1Cc1ccccc1 | 1170 | 
32 | CN(Cc1ccc(-c2cc[nH]n2)cc1)C(=O)CNC(=O)c1nc2ccccc2n1Cc1ccccc1 | 2130 | 
33 | O=C(CCNC(=O)c1nc2ccccc2n1Cc1ccccc1)Nc1ccc(C2=NCCN2)nc1 | 2 | IC50 (B1 bradykinin receptor [2]): 0.8 nM; Ratio (MDCK [5]): 42
34 | O=C(NCC(=O)N1CCN(c2ccncc2)CC1)c1nc2ccccc2n1Cc1ccccc1 | 310 | IC50 (B1 bradykinin receptor [2]): 417 nM
35 | CN(Cc1ccc(-c2nnn[nH]2)cc1)C(=O)CNC(=O)c1nc2ccccc2n1Cc1ccccc1 | > 5000 | 
36 | CN(CC(=O)N1CCN(c2ccncc2)CC1)C(=O)c1nc2ccccc2n1Cc1ccccc1 | 1180 | 
37 | CCN(CC(=O)N1CCN(c2ccncc2)CC1)C(=O)c1nc2ccccc2n1Cc1ccccc1 | 278 | 
38 | CC(C)N(CC(=O)N1CCN(C2CCN(C)CC2)CC1)C(=O)c1nc2ccccc2n1Cc1ccccc1 | 465 | 
39 | CCN(CC(=O)N(C)Cc1ccc(C2=NCCN2)cc1)C(=O)c1nc2ccccc2n1Cc1ccccc1 | 6 | IC50 (B1 bradykinin receptor [2]): 345 nM
40 | O=C([C@H]1CCCN1C(=O)c1nc2ccccc2n1Cc1ccccc1)N1CCN(c2ccncc2)CC1 | 4070 | 
41 | O=C([C@@H]1CCCN1C(=O)c1nc2ccccc2n1Cc1ccccc1)N1CCN(c2ccncc2)CC1 | > 5000 | 
42 | CN(C)C(=O)c1ccc(CN(C)C(=O)CNC(=O)c2nc3ccccc3n2Cc2ccccc2)cc1 | > 5000 | 
43 | CN1CCC(N2CCN(C(=O)CN(C)C(=O)c3nc4ccccc4n3Cc3ccccc3)CC2)CC1 | 268 | 
44 | CN1CCC2(CC1)CCN(C(=O)CCNC(=O)c1nc3ccccc3n1Cc1ccccc1)CC2 | > 5000 | 
45 | CN(Cc1ccc(-c2ncccn2)cc1)C(=O)CNC(=O)c1nc2ccccc2n1Cc1ccccc1 | 330 | 
46 | CN1CCC(N2CCN(C(=O)CNC(=O)c3nc4ccccc4n3Cc3ccccc3)CC2)CC1 | 686 | 
47 | Cc1c(C(=O)NCCC2CCN(C3CCN(C)CC3)CC2)n[nH]c1NC(=O)c1ccccc1Cl |  | IC50 (B1 bradykinin receptor [3]): 1.8 nM
48 | O=C(c1nc2ccccc2n1Cc1ccccc1)N1CCC(C(=O)N2CCN(c3ccncc3)CC2)CC1 | 2310 | 
49 | CN(Cc1ccc(C2=NCCN2)cc1)C(=O)c1nc2ccccc2n1Cc1ccccc1 | 1020 | 
50 | CCN(CC(=O)N1CCN(C2CCN(C)CC2)CC1)C(=O)c1nc2ccccc2n1Cc1ccccc1 | 16 | Stability (Liver microsomes): Stable; solubility [7]: 120 µg/mL (≈ 239 µM); bioavailability [1]: < 5%; IC50 (B1 bradykinin receptor [2]): 15 nM; Papp A→B (MDR1): 0.6 ×10⁻⁶ cm/s; Ratio (MDCK [5]): 55
